Measurements from different studies.
Converted amounts (≈) assume the structure as drawn.

SMILES	organism	test	system	setting	endpoint	value
C[C@@H]1[C@H](O)[C@@H](C)/C=C/C=C/C=C/C=C/C=C/C=C/C=C/[C@H](O[C@@H]2O[C@H](C)[C@@H](O)[C@H](N)[C@@H]2O)C[C@@H]2O[C@](O)(C[C@@H](O)C[C@@H](O)[C@H](O)CC[C@@H](O)C[C@@H](O)CC(=O)O[C@H]1C)C[C@H](O)[C@H]2C(=O)O	Aspergillus fumigatus	microbial growth, resazurin	ATCC204305	–	IC50	1.18 µg/mL
CCCCCCCCCc1cn(CCN2CCN(C(=O)c3c(C)nc4cc(C)ccn34)CC2)nn1	Leishmania major	parasite growth, resazurin	–	72 h, promastigote	IC50	38.5 µM
Fc1ccc(-c2nc3ccccc3[nH]2)cc1	Enterococcus faecalis	microbial growth, broth dilution	ATCC29212	–	MIC	256 µg/mL
CC1=NN(CNc2ccc(Cl)cc2)C(=O)C1=NNn1c(-c2ccccc2)nc2ccccc2c1=O	Aspergillus fumigatus	microbial growth, broth dilution	–	–	MIC	51.5 µM
CCc1ccc(-n2cc(CN3CCN(C(=O)c4c(C)nc5cc(C)ccn45)CC3)nn2)cc1	Leishmania major	parasite growth, resazurin	–	72 h, promastigote	IC50	74.6 µM
CC1(C)S[C@@H]2[C@H](NC(=O)[C@H](N)c3ccccc3)C(=O)N2[C@H]1C(=O)O	Enterococcus faecalis	microbial growth, agar dilution	ATCC33186	26.93 µM	inhibition	100%
C[C@@H]1[C@H](O)[C@@H](C)/C=C/C=C/C=C/C=C/C=C/C=C/C=C/[C@H](O[C@@H]2O[C@H](C)[C@@H](O)[C@H](N)[C@@H]2O)C[C@@H]2O[C@](O)(C[C@@H](O)C[C@@H](O)[C@H](O)CC[C@@H](O)C[C@@H](O)CC(=O)O[C@H]1C)C[C@H](O)[C@H]2C(=O)O	Aspergillus fumigatus	microbial killing	ATCC204305	–	MFC	2.57 µM (≈ 2.37 µg/mL)
C[C@@H](c1ncncc1F)[C@](O)(Cn1cncn1)c1ccc(F)cc1F	Acanthamoeba griffini	parasite growth, resazurin	–	7 days	IC50	37.6 µM
O=C1NN=C(N=Cc2ccc(O)cc2O)C1=NNn1c(-c2ccccc2)nc2ccccc2c1=O	Aspergillus fumigatus	microbial growth, broth dilution	–	–	MIC	53.5 µM
COc1cccc(-n2cc(CN3CCN(C(=O)c4c(C)nc5ccc(Cl)cn45)CC3)nn2)c1	Leishmania major	parasite growth, resazurin	–	72 h, promastigote	IC50	112 µM
Cc1ccc2nc(-c3ccccc3O)[nH]c2c1	Enterococcus faecalis	microbial growth, broth dilution	ATCC29212	–	MIC	64 µg/mL
CCCc1cn(CCN2CCN(C(=O)c3c(C)nc4cc(C)ccn34)CC2)nn1	Leishmania major	parasite growth, resazurin	–	72 h, promastigote	IC50	176 µM
Oc1ccc(Br)cc1-c1nc2ccccc2[nH]1	Enterococcus faecalis	microbial growth, broth dilution	ATCC29212	–	MIC	128 µg/mL
Cc1nc2ccc(Cl)cn2c1C(=O)N1CCN(Cc2cn(-c3ccccc3Cl)nn2)CC1	Leishmania major	parasite growth, resazurin	–	72 h, promastigote	IC50	91.5 µM
C=CCn1c(-c2ccc(Cl)c(Cl)c2)nc2ccccc21	Enterococcus faecalis	microbial growth, broth dilution	ATCC29212	–	MIC	64 µg/mL
CC1=NN(CNc2ccc(O)cc2)C(=O)C1=NNn1c(-c2ccccc2)nc2ccccc2c1=O	Aspergillus fumigatus	microbial growth, broth dilution	–	–	MIC	53.5 µM
O=C(O)c1cn(C2CC2)c2cc(N3CCNCC3)c(F)cc2c1=O	Enterococcus faecalis	microbial growth, broth dilution	ATCC29212	–	MIC	8 µg/mL
CN(C)N1C(=O)c2ccccc2C1CB1OC(C)(C)C(C)(C)O1 (centres unmarked)	Leishmania major	parasite growth	–	intracellular, amastigote	IC50	94.6 µM
c1ccc2c(-c3nc4ccccc4[nH]3)c3ccccc3cc2c1	Enterococcus faecalis	microbial growth, broth dilution	ATCC29212	–	MIC	64 µg/mL
Cc1ccn2c(C(=O)N3CCN(CCn4cc(-c5ccc(C(C)(C)C)cc5)nn4)CC3)c(C)nc2c1	Leishmania major	parasite growth, resazurin	–	72 h, promastigote	IC50	15.1 µM
